# Measurements as given in ChEMBL document CHEMBL1131524, “Azapeptides as inhibitors and active site titrants for cysteine proteinases” (J Med Chem, 1998).
# Columns and labels:
# Cathepsin B (Bos taurus) [1] = biological target: Cathepsin B (Bos taurus) (UniProt P07688); assay: The apparent second-order rate constant for inactivation of bovine cathepsin B enzyme. Apparent rate constant was determined from repeats of Kobs vs [I] using at least 5 values of [I].
# How it was run: (§1)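 Bovine spleen cathepsin B was activated with 10 mM dithiothreitol, and its active concentration was set by E-64 titration. Assays ran in 25 mM sodium acetate, 1 mM EDTA, pH 5.3, with 20% CH3CN and 80 μM Cbz-Lys-ONp, monitored at 326 nm. Inactivation was analysed by Kitz–Wilson, with kobsd from semilog plots of activity versus time.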
# Papain (Carica papaya) [2] = biological target: T1, Papain (Carica papaya) (UniProt P00784); assay: The apparent second-order rate constant for inactivation of papain enzyme. Apparent rate constant was determined from repeats of Kobs vs [I] using at least 5 values of [I].
# T1 sequence (whole entry): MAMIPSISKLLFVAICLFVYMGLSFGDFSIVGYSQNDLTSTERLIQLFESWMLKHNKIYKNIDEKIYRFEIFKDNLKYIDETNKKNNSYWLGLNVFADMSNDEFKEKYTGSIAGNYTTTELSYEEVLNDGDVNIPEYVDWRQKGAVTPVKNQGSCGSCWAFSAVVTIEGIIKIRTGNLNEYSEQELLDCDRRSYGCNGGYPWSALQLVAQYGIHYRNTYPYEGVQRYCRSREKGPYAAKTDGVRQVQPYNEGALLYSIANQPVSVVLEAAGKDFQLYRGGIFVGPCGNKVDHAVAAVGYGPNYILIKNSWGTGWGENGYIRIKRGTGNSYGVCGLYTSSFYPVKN
# How it was run: (§2)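 Papain purified from mercuripapain on Hg-Sepharose, then activated with L-cysteine for 15 min at room temperature in 50 mM K2HPO4, 1 mM EDTA, pH 6.3. Assays used 50 μM Cbz-Gly-ONp in buffer with 20% CH3CN, followed at 340 nm and corrected for spontaneous hydrolysis. Analysis was by Kitz–Wilson, with kobsd taken from slopes of semilog activity-versus-time plots.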
# Cathepsin B (Bos taurus) [3] = biological target: Cathepsin B (Bos taurus) (UniProt P07688); assay: Specificity constant is determined from the ratio of the inactivation rate constants (Kcat/Km)of the cathepsin B.
# Papain (Carica papaya) [4] = biological target: T1, Papain (Carica papaya); assay: Specificity constant is determined from the ratio of the inactivation rate constants (Kcat/Km)of the papaine.
# Cathepsin B (Bos taurus) [5] = biological target: Cathepsin B (Bos taurus) (UniProt P07688); assay: The apparent second-order rate constant for inactivation of bovine cathepsin B enzyme. Apparent rate constant was determined from repeats of Kobs vs [I] using at least 5 values of [I], where I=0.95 mM; how it was run: as §1
# Papain (Carica papaya) [6] = biological target: T1, Papain (Carica papaya); assay: The apparent second-order rate constant for inactivation of papain enzyme. Apparent rate constant was determined from repeats of Kobs vs [I] using at least 5 values of [I] where I=0.95 mM; how it was run: as §2
# Papain (Carica papaya) [7] = biological target: T1, Papain (Carica papaya); assay: Specificity constant is determined from the ratio of the inactivation rate constants (Kcat/Km)of the papain
# Cathepsin B (Bos taurus) [8] = biological target: Cathepsin B (Bos taurus) (UniProt P07688); assay: The apparent second-order rate constant for inactivation of bovine cathepsin B enzyme. Apparent rate constant was determined from repeats of Kobs vs [I] using at least 5 values of [I], where I=0.2 mM
# How it was run: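 Bovine spleen cathepsin B, activated with 10 mM dithiothreitol, in 25 mM sodium acetate pH 5.3 with 1 mM EDTA and 20% CH3CN (v/v). Substrate 80 μM Cbz-Lys-ONp; hydrolysis followed at 326 nm (Δε 9060 M⁻¹ cm⁻¹). Enzyme concentration set by E-64 titration. Kitz–Wilson analysis: k_obsd from slopes of semilog plots of activity vs time.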
# Papain (Carica papaya) [9] = biological target: T1, Papain (Carica papaya); assay: Specificity constant is determined from the ratio of the inactivation rate constants (Kcat/Km)of the papain.
Structure (SMILES),k2/Ki (Cathepsin B (Bos taurus) [1]),k2/Ki (Papain (Carica papaya) [2]),k cat/Km (Cathepsin B (Bos taurus) [3]),further results
CCOC(=O)N(C)NC(=O)[C@H](Cc1ccccc1)NC(C)=O,–,0.05 M⁻¹ s⁻¹,–,–
COC(=O)N(C)NC(=O)[C@H](Cc1ccccc1)NC(C)=O,–,0.05 M⁻¹ s⁻¹,–,–
CC(=O)N[C@@H](Cc1ccccc1)C(=O)N/N=C(/N)S,–,0.03 M⁻¹ s⁻¹,–,–
CC(=O)N[C@@H](Cc1ccccc1)C(=O)NN(Cc1ccccc1)C(=O)Oc1ccccc1,–,–,–,kobs/[I] (Cathepsin B (Bos taurus) [5]): < 0.2 M⁻¹ s⁻¹; kobs/[I] (Papain (Carica papaya) [6]): 0.3 M⁻¹ s⁻¹
O=C(N[C@@H](Cc1ccccc1)C(=O)Oc1ccc([N+](=O)[O-])cc1)OCc1ccccc1,–,–,80000 M⁻¹ s⁻¹,k cat/Km (Papain (Carica papaya) [7]): 120000 M⁻¹ s⁻¹
CC(=O)N[C@@H](Cc1ccccc1)C(=O)NNC(=O)OCC(Cl)(Cl)Cl,730 M⁻¹ s⁻¹,11800 M⁻¹ s⁻¹,730 M⁻¹ s⁻¹,k cat/Km (Papain (Carica papaya) [4]): 11800 M⁻¹ s⁻¹
CC(=O)N[C@@H](Cc1ccccc1)C(=O)NN(C)C(=O)OCC(Cl)(Cl)Cl,–,12 M⁻¹ s⁻¹,–,kobs/[I] (Cathepsin B (Bos taurus) [5]): 0.34 M⁻¹ s⁻¹
CC(=O)N[C@@H](Cc1ccccc1)C(=O)NN(C)C(=O)Oc1ccccc1,–,110 M⁻¹ s⁻¹,18 M⁻¹ s⁻¹,k obs / 1 (Cathepsin B (Bos taurus) [8]): 18; k cat/Km (Papain (Carica papaya) [4]): 110 M⁻¹ s⁻¹
NCCCC[C@H](NC(=O)OCc1ccccc1)C(=O)Oc1ccc([N+](=O)[O-])cc1,–,–,776000 M⁻¹ s⁻¹,k cat/Km (Papain (Carica papaya) [9]): 853000 M⁻¹ s⁻¹
CC(=O)N[C@@H](Cc1ccccc1)C(=O)NNC(=O)OCC(C)C,–,55 M⁻¹ s⁻¹,–,–

# Second part, led by results:
k2/Ki (Cathepsin B (Bos taurus) [1]),k2/Ki (Papain (Carica papaya) [2]),k cat/Km (Cathepsin B (Bos taurus) [3]),Structure (SMILES),further results
0 M⁻¹ s⁻¹,1 M⁻¹ s⁻¹,–,CC(=O)N[C@@H](Cc1ccccc1)C(=O)NNC(=O)Nc1ccc([N+](=O)[O-])cc1,–
54 M⁻¹ s⁻¹,1150 M⁻¹ s⁻¹,–,CC(=O)N[C@@H](Cc1ccccc1)C(=O)NNC(=O)OCCCl,–
7730 M⁻¹ s⁻¹,67600 M⁻¹ s⁻¹,7730 M⁻¹ s⁻¹,CC(=O)N[C@@H](Cc1ccccc1)C(=O)NNC(=O)Oc1ccccc1,k cat/Km (Papain (Carica papaya) [4]): 67600 M⁻¹ s⁻¹
–,19 M⁻¹ s⁻¹,–,COC(=O)NNC(=O)[C@H](Cc1ccccc1)NC(C)=O,–
0 M⁻¹ s⁻¹,4 M⁻¹ s⁻¹,–,CC(=O)N[C@@H](Cc1ccccc1)C(=O)NNC(N)=O,–
–,> 70000 M⁻¹ s⁻¹,–,CC(=O)N[C@@H](Cc1ccccc1)C(=O)NNC(=O)Oc1ccc([N+](=O)[O-])cc1,–
–,–,450000 M⁻¹ s⁻¹,C[C@H](NC(=O)OCc1ccccc1)C(=O)Oc1ccc([N+](=O)[O-])cc1,k cat/Km (Papain (Carica papaya) [7]): 800000 M⁻¹ s⁻¹
–,47 M⁻¹ s⁻¹,–,CCOC(=O)NNC(=O)[C@H](Cc1ccccc1)NC(C)=O,–
90 M⁻¹ s⁻¹,1250 M⁻¹ s⁻¹,–,CC(=O)N[C@@H](Cc1ccccc1)C(=O)NNC(=O)OCCBr,–
310 M⁻¹ s⁻¹,30500 M⁻¹ s⁻¹,–,CC(=O)N[C@@H](Cc1ccccc1)C(=O)NNC(=O)OCc1ccccc1,–
